The chains are these.
B1: tRNA (parent)
chain: GUUCCGUUGGCGUAAUGGUAACGCGUCUCCCUCCUAAGGAGAAGACUGCGGGUUCGAGUCCCGUACGGAACG

Variants at the floor of the assay were thinned out.

The variants in this data set derive from B1. Description: yeast fitness relative to wild type (ratio to wild type); higher = fitter; tRNA-Arg(CCU), competitive growth, 37 C, YPD. An outline of the steps:
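Gene amplicons from the start population and from each of six end populations were read by 100-nucleotide paired-end sequencing. Those end populations came from pooled Saccharomyces cerevisiae strains carrying tRNA-Arg(CCU) gene variants at the native locus, competed in YPD at 37°C for 24 hours. Fitness relative to wild type was worked out from changes in genotype frequencies. Genotypes needed ≥ 100 starting reads, and estimates < 0.5 were set to 0.5.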
For the variant GUUCCGUUGGCGUAAUGGUAACGCGUCUCGCUCCUAAGGAGAAGAGUGCGGGUUCGUGUCCCGUAUGGAUCG, the yeast fitness is ≤ 0.5.
With GUUCCGUUGGCGUAAUGGUAACGCGUCUCGCUCCUAAGGAGAAGACUGCGGCUUCGAGUCCCGUCCGGAACG the figure was ≤ 0.5; with GUUCCGUUGGCGUAAUGGUAACGCGUCUCGCUCCUAAGGAGAAGACCGCGAGUUCGAGUCCCGUAUGGAACG, ≤ 0.5; with GUUCCGUUGGCGUAAUGGUAACGCGUCUCUCUCCUAAGGAGAAGACUGCGGGUUCGGGUCCCGUACGGAACG, 0.709.
For the variant GUUCCGUUGGCGUAAUGGUAACGCGUCUCUCUCCUAAGGAGAAGGCUGCGGGUUCGAGUCACGUUCGGAACG, the yeast fitness is ≤ 0.5.
Next, GUUCCGUUGGCGUAAUGGUAACGCGUCUCUUUCAUAAGGAGAAGACUGCGGGUUCGAGUCCCGUACGGAACG: 0.601; GUUCCGUUGGCGUAAUGGUAACGCGUCUCGCCCCUAAGGAGAAGACUGCGGGUUCGAGUCCCGUACGGAACG: 0.708; GUUCCGUUGGCGUAAUGGUAACGCGUCUCUCUCCUAAGGAGAAGACUGCGGCUUCGAGUCCCGUACGGAACG: 0.593.
With GUUCCGUUGGCGUAAUGGUAACGCGUCUCUCUCCUAAGGAGAAGACUGCGGGUUCGAGUCCCGUACGGGACG, the yeast fitness worked out at 0.947.
Next, GUUCCGUUGGCGUAAUGGUAACGCGUCUCUCUCCUAAGGAGAAGACUGCGGGUUCGAGUCCCGUACGGUACG: 0.879; GUUCCGUUGGCGUAAUGGUAACGCGUCUCUCUCCUAAGGAGAAGACUGCGGGUUCGAGUCCCGUACGGCACG: 0.773; GUUCCGUUGGCGUAAUGGUAACGCGUCUCUCUCCUAAGGAGAAGACUGCGGGUUAGAGUCCCGUACGGAACG: 0.667.
On to GUUCCGUUGGCGUAAUGGUAACGCGUCUCGCUCCUAAGGAGAAGACUGCGGGUUCGAGUACCGUAUGGAACG, for which the yeast fitness worked out at 0.551.
With GUUCCGUUGGCGUAAUGGUAACGCGUCUCUCUCCUAAGGAGAAGAGUGUGGGUUCGAGUCCCGUACGGAACG the figure was 0.641.
On to GUUCCGUUGGCGUAAUGGUAACGCGUCUCUCUCCUAAGGAGAAGACUGCGGGUUUGAGUCCCGUACUGAACG, for which the yeast fitness was ≤ 0.5.
Next, GUUCCGUUGGCGUAAUGGUAACGCGUCUCUCUCCUAAGAGGAAGACUGCGGGCUCGAGUCCCGUACAGAACG: ≤ 0.5; GUUCCGUUGGCGUAAUGGUAACGCGUCUCGCUCCUAAGGAGAAGAAGGAGGAUUCGACUCCCGGGCGGAACG: 0.528; GUUCCGUUGGCGUAAUGGUAACGCGUCUCGCUCCUAAGGAAAAGACUGCGGGUUCGAGUCCCGUGCGGAACG: ≤ 0.5.
With GUUCCGUUGGCGUAAUGGUAACGCGUCUCGCUCCUAAGGAGAAGACUGCUGGUUCGAGUCCCGUAUGGAACG the figure was 0.573; with GUUCCGUUGGCGUAAUGGUAACGCGUCUCGCUCCUAACGAGAAGACUGCGGAUUUGAGUCCCGUACGGAACG, ≤ 0.5; with GUUCCGUUGGCGUAAUGGUAACGCGUCUCUCUCCUAAGGAGAAGACUGCGGGUUCGACUCCCCUACGGAACG, 0.57.
Turning to GUUCCGUUGGCGUAAUGGUAACGCGUCUCUUUCCUAAGGACAAGGCUGUGGGUUCGAGUCCCGUAUGGGACG, the yeast fitness is ≤ 0.5.
For the variant GUUCCGUUGGCGUAAUGGUAACGCGUCUCUCUCCUAAGGAGACGACUGCGGGUUCGAGUCCCGUACGGAUCG, the yeast fitness turned out to be 0.556.
With GUUCCGUUGGCGUAAUGGUAACGCGUCUCGCUCCUAAGGACAAGACUGCGGGUUCGAGUCCCGUACGAAACG the figure was ≤ 0.5; with GUUCCGUUGGCGUAAUGGUAACGCGUCUCGCUCCUAAGGAGAAGACAGCCGGUUCGAGUCCCGUGCGCAACG, ≤ 0.5.
With GUUCCGUUGGCGUAAUGGUAACGCGUCUCGCUCCUAAGGAGAAGACUACGGGCUCGAGUCCCGUACGGAACG, the yeast fitness was ≤ 0.5.
On to GUUCCGUUGGCGUAAUGGUAACGCGUCUCUCUCCUAAGGAGAAGUCUGCGGGUUCGAGUCCCGUACGGGACG, for which the yeast fitness came to 0.566.
Turning to GUUCCGUUGGCGUAAUGGUAACGCGUCUCUCUCCUAAGGAGAAGUCUGCGGGUUCGAGUCCCGUACGGUACG, the yeast fitness was 0.797.
With GUUCCGUUGGCGUAAUGGUAACGCGUCUCGCUCCUAAGGAGAACACUGCGCGUUCGAGUCCCGUACGGUACG the figure was ≤ 0.5.
With GUUCCGUUGGCGUAAUGGUAACGCGUCUCUGUCGUAAGGAGAAGACUGCGGGUUCGAGUCCCGUAAGGAACG the figure was ≤ 0.5; with GUUCCGUUGGCGUAAUGGUAACGCGUCUCGCUCCUAAGGAGAAGAUUGCGGGUUCGAGUCCCGUCCGGAACG, ≤ 0.5.
Next, GUUCCGUUGGCGUAAUGGUAACGCGUCUCUUUCCUAAGGAGUAGACUGCGGGUUCGAGUCCCGUACAGAACG: 0.537; GUUCCGUUGGCGUAAUGGUAACGCGUCUCUCUCCUAAGGAGAAGAUUGCGGCUUCGAGUCCCGUACGGAACG: ≤ 0.5; GUUCCGUUGGCGUAAUGGUAACGCGUCUCGCUCCUAAGGAGAAGACUGCGGGUUCGACUUCCGUGCGGAACG: ≤ 0.5.
Consider GUUCCGUUGGCGUAAUGGUAACGCGUCUCUCUCCUAAGGAGACGACUGCGGAUUCGAGUCCCGUACGGAACG, for which the yeast fitness was determined as 0.516.
With GUUCCGUUGGCGUAAUGGUAACGCGUCUCUCUCCUGAGGAGAAAACUGCGGGUUCGAGUCCCGUACGGAACG the figure was 0.638; with GUUCCGUUGGCGUAAUGGUAACGCGUCUCUCUCCUAAGGAGAAGAAUGCGGGUUCGAGUCCCCUACGGAGCG, ≤ 0.5.
With GUUCCGUUGGCGUAAUGGUAACGCGUCUCUCUCCUAAGGAGAAGACUGCGGGUUCGAGUCCCGUACUGAACG the figure was 0.83; with GUUCCGUUGGCGUAAUGGUAACGCGUCUCUCUCCUAAGGAGAAGACUGCGGGUUCGAGUACCGUACGGACCG, ≤ 0.5; with GUUCCGUUGGCGUAAUGGUAACGCGUCUCUCUCCUCAGGAGAAGAUUGCGGGAUCGAGUCCCGUACGGAACG, ≤ 0.5.
For GUUCCGUUGGCGUAAUGGUAACGCGUCUCUCUCCUACGGAGAAGACUGCGGGUUCGAGUUCCGUACGGAACG, the yeast fitness came to 0.548.
Next, GUUCCGUUGGCGUAAUGGUAACGCGUCUCUCUCCUAAGGAGAAGACUGCGGGUUCGGGUCCCGUACGGAUCG: 0.558; GUUCCGUUGGCGUAAUGGUAACGCGUCUCGCUCCUAAGGAGAAGACUGCGCGUUCGAGUCGCGUACGGAACG: ≤ 0.5; GUUCCGUUGGCGUAAUGGUAACGCGUCUCUCUCCUAAGGAGAAGAAUGCGGGUUCGAGUCCCGUACGGACCG: 0.82.
With GUUCCGUUGGCGUAAUGGUAACGCGUCUCUCUCCUAAGGAGAAGACUGUGGGUACGAGUCCCGUACGGAACG the figure was ≤ 0.5; with GUUCCGUUGGCGUAAUGGUAACGCGUCUCUCUCCUAACGAGAAGACUGCGGGUUCGAGUCCCAUACGGAGCG, ≤ 0.5.
Take GUUCCGUUGGCGUAAUGGUAACGCGUCUCUCUCCUAAGGCGAAGACUGCGGGUUCGAGCCCCGUGCGGAACG: the yeast fitness was ≤ 0.5.
Next, GUUCCGUUGGCGUAAUGGUAACGCGUCUCUCUCCUAAGGAGAAGACUGCGGGUUCGAGUCCCGUCCGGAACG: 0.841.
With GUUCCGUUGGCGUAAUGGUAACGCGUCUCUCUCCUAAGGAGAAGACUGCGGGUUCAAGUCCCGUACGGAACG, the yeast fitness is 0.942.
GUUCCGUUGGCGUAAUGGUAACGCGUCUCUCUCCUAAGCAGAAGACUGCAGGUUCGAGUCCCGUACGGAACG: the yeast fitness is ≤ 0.5.
With GUUCCGUUGGCGUAAUGGUAACGCGUCUCGCUCCUAAGGAGAAGAAGGAGGAUUCGACUCCCGGGCGGGACG the figure was ≤ 0.5.
With GUUCCGUUGGCGUAAUGGUAACGCGUCUCUCUCCUAAGACGAAGACUGCGGGAUCGAGUCCCGUACGGAACG the figure was 0.565.
In the case of GUUCCGUUGGCGUAAUGGUAACGCGUCUCGCUCCUAACGAGAAGACUGCGGGUUCGAGUCCCGUACGGAACG, the yeast fitness turned out to be 0.741.
Take GUUCCGUUGGCGUAAUGGUAACGCGUCUCUCUCCUAAGGACAAGUCUGCGGGUUCGAGUCCCGUACGGAACG: the yeast fitness is ≤ 0.5.
Next, GUUCCGUUGGCGUAAUGGUAACGCGUCUCUCUCCUUAGGAGAAGACUGCGGGUUCGAGUCCGAUACGGAACG: 0.542.
For GUUCCGUUGGCGUAAUGGUAACGCGUCUCUCUCCUAACGAGAAGACUGCGGGUUCGAGUCCGGUACGGAACG, the yeast fitness is ≤ 0.5.
Next, GUUCCGUUGGCGUAAUGGUAACGCGUCUCUCUCCUAAGGAGAGGACUGCGCGUUCGAGUCCCGUACGGAACG: ≤ 0.5; GUUCCGUUGGCGUAAUGGUAACGCGUCUCUCUCCUAAGGAGAAGACUGCGGGUUCGACUCCCGUAUGGAACG: 0.663; GUUCCGUUGGCGUAAUGGUAACGCGUCUCGCUCCUAAGGAGAAGAAUGCGGGUUCAAGUCCCGUACGGAACG: 0.557.
Next, GUUCCGUUGGCGUAAUGGUAACGCGUCUCUCUCCUAAGGAGAAGCCUGCGGGUUCGAGUCCCGUACGGUACG: 0.704.
With GUUCCGUUGGCGUAAUGGUAACGCGUCUCUCUCCUAAGGAGAAGACUGCAGGUUCGAGUCCCGUACGGAACG the figure was 0.83; with GUUCCGUUGGCGUAAUGGUAACGCGUCUCUCUCCUAAGGAGAAGCCUGCGGGUUCGAGUCCCGUUCGGAACG, ≤ 0.5; with GUUCCGUUGGCGUAAUGGUAACGCGUCUCUCUCCUAAGGAGAAGACUGCCGGUUCGAGACCCGUACGGAACG, ≤ 0.5.
Regarding GUUCCGUUGGCGUAAUGGUAACGCGUCUCGCUCCUAAGGAGAAGACUGCGGGUUCGAGUUCCGUGCGGAACG, the yeast fitness was ≤ 0.5.
With GUUCCGUUGGCGUAAUGGUAACGCGUCUCUCUCCUGAGGAGAAAACUGCGGGUUCGAGUCCCGUAUGGAACG the figure was ≤ 0.5; with GUUCCGUUGGCGUAAUGGUAACGCGUCUCUCUCCUAAGGAGAAGACUGCGGGUUCGAGUCCGGUACGGAACG, 0.855.
Turning to GUUCCGUUGGCGUAAUGGUAACGCGUCUCUCUCCUAAGGAGAAGACUGCGGGUUCGAGUCCAGUACGGAACG, the yeast fitness was 0.798.
Next, GUUCCGUUGGCGUAAUGGUAACGCGUCUCUCUCCUGAGGAGAAGACUGCGGGUUCGAGUCGCGUACGGAACG: ≤ 0.5; GUUCCGUUGGCGUAAUGGUAACGCGUCUCUCUCCUAAGGAGAAGAAUGCGAGUUCGAGUCCCGUACGGAACG: 0.608.
Take GUUCCGUUGGCGUAAUGGUAACGCGUCUCUCUCCUAAGGUGAAGACUGCGGGUUCGAGUCCCGUACGGACCG: the yeast fitness is 0.56.
For the variant GUUCCGUUGGCGUAAUGGUAACGCGUCUCUCUACUAAGGAGAAGACUGCGGGUUCGAGUCCCGUACGGAACG, the yeast fitness turned out to be 0.672.
Take GUUCCGUUGGCGUAAUGGUAACGCGUCUCUCUCGUAAGGCGAAGACUGGGGGUUCGAGUCCCGUACGGAACG: the yeast fitness is ≤ 0.5.
With GUUCCGUUGGCGUAAUGGUAACGCGUCUCUCUCCUAAGGAGAAAACUCCGGGUUCGAGUCCCGUACGGAACG the figure was ≤ 0.5; with GUUCCGUUGGCGUAAUGGUAACGCGUCUCUCUCCUAACGAGAAGACUGCGGGUUCGAGACCCGUACGGAACG, ≤ 0.5.
Turning to GUUCCGUUGGCGUAAUGGUAACGCGUCUCUUUCCUAGGGAGAGGACUGCGGAUUCGAGUCCCGUACGGAACG, the yeast fitness was ≤ 0.5.

These data come from the RNAGym collection of RNA variant scans (doi:10.1126/science.aae0568).
